From ChEMBL document CHEMBL1130393, “Antitumor agents. 178. Synthesis and biological evaluation of substituted 2-aryl-1,8-naphthyridin-4(1H)-ones as antitumor agents that inhibit tubulin polymerization” (J Med Chem, 1997) come the findings set out here.

Structures are written as SMILES.

Assay [1] concerns HL-60. The experiment in a line: In vitro antitumor activity against HL-60(TB) tumor cell lines. It is filed as functional. The note with it: Homo sapiens.
Assay [2] relates to SF-295. The experiment in a line: In vitro antitumor activity against SF-295 tumor cell lines. It is filed as functional. As to conditions: Homo sapiens.
Assay [3] has as its target Tubulin (Bos taurus) (UniProt Q6B856+Q862L2+Q862F3). The experiment in a line: Inhibition of radiolabeled colchicine binding to tubulin. Type of assay: protein assay. On the set-up: concentration or dose not given beside the values. As to conditions: concentration not given here. In short, it runs like this:
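Measured by DEAE-cellulose filter binding. The 0.1 mL mixture held bovine brain tubulin 1.0 µM, 1.0 M monosodium glutamate (pH 6.6), 1 mM MgCl2, 0.1 mM GTP, 5.0 µM [3H]colchicine, 5% DMSO and inhibitor at 5.0 µM. It was incubated 20 min at 37 °C, filtered through two DEAE-cellulose papers, washed with water and counted by liquid scintillation.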

The subject of assay [4] is SK-MEL-5. The experiment in a line: In vitro antitumor activity against SK-MEL-5 tumor cell lines. It is filed as functional. As to conditions: Homo sapiens.
Assay [5] deals with Tumor Cell line. The experiment in a line: In vitro antitumor activity against NCI 's human tumor cell lines. Type of assay: functional. As to conditions: read-out: Average log GI50 (converted). In short, it runs like this: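 NCI in vitro screen of 60 human tumor cell lines. […] The value is calculated from all cell lines tested.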
For assay [6], the system named is MDA-N. The experiment in a line: In vitro antitumor activity against MDA-N tumor cell lines. The note with it: Homo sapiens. Type of assay: functional.
The subject of assay [7] is PC-3. The experiment in a line: In vitro antitumor activity against PC-3 tumor cell lines. The note with it: Homo sapiens. It is filed as functional.
In assay [8] the target is Tubulin (Bos taurus, UniProt Q6B856+Q862L2+Q862F3). The experiment in a line: Inhibition of tubulin polymerization. Type of assay: functional.
For assay [9], the system named is NCI-H460. The experiment in a line: In vitro antitumor activity against NCI-H460 tumor cell lines. It is filed as functional. As to conditions: Homo sapiens.
The test system of assay [10] is HCT-116. The experiment in a line: In vitro antitumor activity against HCT116 tumor cell lines. It is filed as functional. As to conditions: Homo sapiens.
Assay [11] deals with CAKI-1. The experiment in a line: In vitro antitumor activity against CAKI-1 tumor cell lines. Type of assay: functional. The note with it: Homo sapiens.
For assay [12], the system named is OVCAR-3. The experiment in a line: In vitro antitumor activity against OVCAR-3 tumor cell lines. Type of assay: functional. The note with it: Homo sapiens.
Assay [13] deals with MDA-MB-435. The experiment in a line: In vitro antitumor activity against MDA-MB-435 NCI 's human tumor cell lines. It is filed as functional.
The subject of assay [14] is U-251. The experiment in a line: In vitro antitumor activity against U-251 tumor cell lines. It is filed as functional. As to conditions: Homo sapiens.

Broadly, the GI50 is the concentration giving 50% growth inhibition. The term inhibition denotes the relative decrease from the control value, in per cent. The term IC50 denotes the point on the concentration scale where inhibition reaches its midpoint. As for `Cc1ccnc2nc(-c3cccc4ccccc34)cc(O)c12`, the GI50 in assay [1] is below 10 nM; in assay [2], 10.7 nM; in [4], below 10 nM; in assay [5], 35.5 nM; in [6], below 10 nM; in assay [7] it was 19.9 nM. The GI50 is below 10 nM in [9]; below 10 nM in assay [10]; 12 nM in assay [11]; below 10 nM in [12]; below 10 nM in [13]; below 10 nM in assay [14]. In [3], this compound came in with an inhibition of 37%. In assay [8], this compound registered an IC50 of 930 nM.
Turning to `Cc1cccc(-c2cc(O)c3c(C)ccnc3n2)c1`, the GI50 in assay [1] was 18.2 nM; in [2] it was 30.2 nM; in assay [4], 33.9 nM; in assay [5] it was 57.5 nM; in assay [6], 11 nM; in [7] it was 33.1 nM. The 50% growth inhibitory concentration (GI50) in [9] is 36.3 nM; in assay [10], 46.8 nM; in assay [11], 53.7 nM; in assay [12], 22.4 nM; in assay [13], below 10 nM; in assay [14] it was 53.7 nM. This compound also yielded an IC50 in assay [8] of 1800 nM.
Take `Oc1cc(-c2cccc3ccccc23)nc2ncccc12`: the GI50 is below 10 nM in assay [1]; below 10 nM in assay [2]; below 10 nM in assay [4]; 35.5 nM in assay [5]; below 10 nM in assay [6]; 17.8 nM in assay [7]. The GI50 in assay [9] was 38.9 nM; in assay [10], below 10 nM; in [11] it was 15.1 nM; in assay [12], below 10 nM; in [13] it was below 10 nM; in [14] it was 10.2 nM. The 50% inhibitory concentration (IC50) in [8] was found to be 1100 nM.
As for `Cc1cc(C)c2c(O)cc(-c3ccc4ccccc4c3)nc2n1`, the 50% growth inhibitory concentration (GI50) is 3470 nM in assay [1]; 14800 nM in [2]; 2190 nM in assay [4]; 13500 nM in assay [5]; 3240 nM in assay [6]; 5500 nM in assay [7]. Besides, the 50% growth inhibitory concentration (GI50) is 13200 nM in [9]; 12600 nM in [10]; 51300 nM in assay [11]; 20000 nM in assay [12]; 2950 nM in assay [13]; 15800 nM in assay [14]. Also, the IC50 in assay [8] was above 40000 nM.
Consider `Cc1ccc2c(O)cc(-c3cccc4ccccc34)nc2n1`, for which the GI50 in assay [1] was below 10 nM; in assay [2] it was 24 nM; in assay [4], 13.8 nM; in [5] it was 66.1 nM; in assay [6], below 10 nM; in assay [7], 30.2 nM. Further, the 50% growth inhibitory concentration (GI50) in [9] is 17.4 nM; in assay [10], below 10 nM; in assay [11], 6030 nM; in [12] it was below 10 nM; in assay [13], below 10 nM; in [14], 15.5 nM. Further, the inhibition in assay [3] stood at 40%. The compound further had an IC50 in assay [8] of 660 nM.
`Cc1cccc(-c2cc(O)c3ccc(C)nc3n2)c1`: the GI50 is 26.9 nM in assay [1]; 60.3 nM in assay [2]; 126 nM in assay [4]; 97.7 nM in [5]; 31.6 nM in assay [6]; 138 nM in [7]. In addition, the GI50 is 17.8 nM in assay [9]; 120 nM in [10]; 427 nM in assay [11]; 490 nM in assay [12]; 32.4 nM in assay [13]; 200 nM in assay [14]. In assay [8], the IC50 was determined as 1900 nM.
As to `Cc1cnc2nc(-c3cccc4ccccc34)cc(O)c2c1`, the GI50 is below 10 nM in [1]; below 10 nM in [2]; below 10 nM in [4]; 19.1 nM in assay [5]; below 10 nM in assay [6]; below 10 nM in [7]. Further, the GI50 in assay [9], in [10], in assay [11], in assay [12], in assay [13] and in assay [14] was below 10 nM in each case. The same compound gave an inhibition in [3] of 46%. This compound came in with an IC50 in assay [8] of 550 nM.
Consider `Cc1ccc2c(O)cc(-c3ccc4ccccc4c3)nc2n1`, for which the GI50 in assay [1] is 1780 nM; in [2], 3800 nM; in assay [4] it was 3310 nM; in [5], 4570 nM; in assay [6] it was 1950 nM; in [7], 2630 nM. Moreover, the GI50 is 3800 nM in [9]; 3980 nM in [10]; 5370 nM in [11]; 3630 nM in [12]; 1580 nM in [13]; 4570 nM in assay [14]. This compound also registered an IC50 in [8] of 5100 nM.
In the case of `Cc1cccc(-c2cc(O)c3cc(C)cnc3n2)c1`, the GI50 in assay [1] was 174 nM; in [2], 417 nM; in [4] it was 288 nM; in assay [5], 646 nM; in [6], below 10 nM; in [7], 309 nM. Also, the GI50 in assay [9] is 389 nM; in assay [10] it was 407 nM; in [11] it was 437 nM; in [12], 251 nM; in assay [13], below 10 nM; in assay [14], 170 nM. Moreover, in assay [8], the IC50 was found to be 1500 nM.
Regarding `Cc1cc(C)c2c(O)cc(-c3cccc4ccccc34)nc2n1`, the GI50 in [1] is 245 nM; in assay [2], 589 nM; in assay [4], 468 nM; in [5], 1050 nM; in assay [6], 234 nM; in assay [7] it was 759 nM. Besides, the GI50 in assay [9] was 631 nM; in [10] it was 380 nM; in [11], 9550 nM; in [12], 347 nM; in assay [13], 191 nM; in [14], 372 nM. This compound showed an inhibition in assay [3] of 15%. In addition, the IC50 in [8] is 780 nM.
Turning to `Oc1cc(-c2ccc3ccccc3c2)nc2ncc(Cl)cc12`, the GI50 is 1780 nM in assay [1]; 5500 nM in assay [2]; 2950 nM in assay [4]; 5750 nM in assay [5]; 1550 nM in assay [6]; 3090 nM in [7]. Further, the 50% growth inhibitory concentration (GI50) in [9] was 4070 nM; in assay [10], 3980 nM; in [11], 7590 nM; in [12] it was 2630 nM; in assay [13], 851 nM; in assay [14], 4790 nM. Also, the IC50 in [8] worked out at 2500 nM.
As for `Oc1cc(-c2ccc3ccccc3c2)nc2ncccc12`, the GI50 in [1] is 1820 nM; in assay [2], 9120 nM; in assay [4], 3470 nM; in assay [5], 8130 nM; in [6], 1660 nM; in assay [7], 10500 nM. Further, the GI50 is 3800 nM in assay [9]; 3800 nM in [10]; 5620 nM in assay [11]; 8320 nM in assay [12]; 1780 nM in assay [13]; 4370 nM in assay [14]. In assay [8], the IC50 worked out at 14000 nM.
On to `Cc1cnc2nc(-c3ccc4ccccc4c3)cc(O)c2c1`, for which the GI50 is 141 nM in assay [1]; 550 nM in assay [2]; 363 nM in assay [4]; 741 nM in assay [5]; 132 nM in [6]; 407 nM in assay [7]. Moreover, the GI50 in [9] is 398 nM; in assay [10] it was 468 nM; in assay [11] it was 617 nM; in assay [12], 355 nM; in assay [13], 105 nM; in assay [14], 468 nM. In assay [8], this compound showed an IC50 of 2100 nM.
Turning to `Cc1cccc(-c2cc(O)c3c(C)cc(C)nc3n2)c1`, the GI50 in assay [1] was 12900 nM; in assay [2], 64600 nM; in [4], 34700 nM; in [5], 38000 nM; in assay [6] it was 20900 nM; in assay [7] it was 31600 nM. Further, the GI50 in assay [9] is 44700 nM; in [10] it was 17800 nM; in [11], 56200 nM; in assay [12], 30200 nM; in assay [13], 20000 nM; in [14], 53700 nM. Besides, the concentration for half-maximal inhibition (IC50) in assay [8] came to 2300 nM.
In the case of `Cc1ccnc2nc(-c3ccc4ccccc4c3)cc(O)c12`, the GI50 in [1] was 204 nM; in assay [2] it was 1480 nM; in assay [4] it was 437 nM; in [5] it was 1200 nM; in [6] it was 204 nM; in assay [7], 1380 nM. In addition, the GI50 in [9] was 1050 nM; in assay [10], 427 nM; in assay [11], 2400 nM; in assay [12], 1290 nM; in assay [13], 204 nM; in [14] it was 646 nM. Besides, in assay [8], the IC50 turned out to be 1800 nM.
